Assay results published in ChEMBL document CHEMBL4334444, “Studies of Jatrogossone A as a Reactive Oxygen Species Inducer in Cancer Cellular Models” (J Nat Prod, 2019).
Blank lines part the entries; values can stand above or below the molecule they belong to. Calls of active or inactive are those of the source. The calls are words filed in the database; no cut-off is given here.

Tests used:
K562 = experiment: Antiproliferative activity against human K562 cells assessed as reduction in cell viability at 0.1 to 250 uM by CellTiter-Glo assay; type: functional, cell-based
How it was run: (§1)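 CellTiter-Glo luminescent viability readout. Cells kept at 37 °C under 5% CO2. HMEC primary cells grown in basal medium with growth kit; leukemia lines and murine BCR-ABL (WT, Bax/Bak DKO) cultured per earlier description. Positive controls: staurosporine 25 μM, gambogic acid 10 μM, a toxic quinoline. At least two biological replicates in technical triplicate; luminescence normalized to untreated controls; EC50 computed.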

HMEC = experiment: Cytotoxicity against human HMEC cells assessed as cell detachment; type: cell-based
UoC-B1 = experiment: Antiproliferative activity against human UOCB1 cells assessed as reduction in cell viability at 0.1 to 250 uM by CellTiter-Glo assay; type: functional, cell-based; how it was run: as §1
MCF7 [1] = experiment: Induction of apoptosis in human MCF7 cells assessed as increase in cleaved PARP 1 level at 1 to 10 uM after 3 hrs by Western blot analysis; type: functional, cell-based
How it was run: (§2)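 Western blot of KOPN-8 and MCF-7 lysates made in RIPA-type buffer (Tris pH 7.5, Triton X-100, deoxycholate, SDS) with protease and phosphatase inhibitors. 30 μg protein per lane was run on 4–12% Bis-Tris SDS-PAGE and transferred to nitrocellulose. Blots were probed for cleaved caspase-7 and PARP-1 and detected with IR-dye secondaries. Menadione served as positive control: 10 μM in KOPN-8, 30 μM in MCF-7. Blots are representative of three independent experiments.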

MCF7 [2] = experiment: Antiproliferative activity against human MCF7 cells assessed as reduction in cell viability at 0.1 to 250 uM by CellTiter-Glo assay; type: functional, cell-based; how it was run: as §1
KOPN-8 [3] = experiment: Induction of apoptosis in human KOPN8 cells assessed as increase in cleaved PARP 1 level at 1 to 10 uM after 3 hrs by Western blot analysis; type: functional, cell-based; how it was run: as §2
HepG2 = experiment: Antiproliferative activity against human HepG2 cells assessed as reduction in cell viability at 0.1 to 250 uM by CellTiter-Glo assay; type: functional, cell-based; how it was run: as §1
B-ALL [4] = experiment: Antiproliferative activity against mouse B-ALL cells expressing wild type BCR-ABL assessed as reduction in cell viability at 0.1 to 250 uM by CellTiter-Glo assay; type: functional, cell-based; how it was run: as §1
U2OS = experiment: Antiproliferative activity against human U2OS cells assessed as reduction in cell viability at 0.1 to 250 uM by CellTiter-Glo assay; type: functional, cell-based; how it was run: as §1
MCF7 [5] = experiment: Upregulation of Trx expression in human MCF7 at 10 uM after 3 to 6 hrs by Western blot analysis; type: functional, cell-based
How it was run: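 Western blot of KOPN-8 or MCF-7 lysates, 30 μg protein per lane on 4–12% Bis-Tris SDS-PAGE and transferred to nitrocellulose. Blots were probed with an oxidative stress defense antibody cocktail (catalase, SOD1, Trx, smooth muscle actin) and tubulin, and detected with IR-dye secondaries on a LI-COR Odyssey.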

MCF7 [6] = experiment: Upregulation of Trx level in human MCF7 at 1 uM after 3 to 6 hrs by Western blot analysis; type: functional, cell-based
How it was run: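 MCF-7 cells were exposed to compound for 3 or 6 h. Lysates were made in Tris-HCl pH 7.5 RIPA-type buffer with protease/phosphatase inhibitors and quantified by BCA. 30 μg protein per lane was run on 4–12% Bis-Tris SDS-PAGE in MES and transferred to nitrocellulose. Blots were probed for thioredoxin with tubulin as reference, detected with IR-dye secondaries (1:15 000) and scanned on an infrared imager.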

B-ALL [7] = experiment: Cytotoxicity against BCR-ABL p185- positive mouse B-ALL cells overexpressing human BCL-xL assessed as inhibition of cell viability after 24 hrs by AnnexinV-FITC/propidium iodide staining based flow cytometric analysis; type: functional
B-ALL [8] = experiment: Cytotoxicity against BCR-ABL p185-positive mouse B-ALL cells transfected with empty vector assessed as inhibition of cell viability after 24 hrs by AnnexinV-FITC/propidium iodide staining based flow cytometric analysis; type: functional
[9] = Half life in simulated gastric fluid; type: ADME
B-ALL [10] = experiment: Cytotoxicity against BCR-ABL p185-positive mouse B-ALL cells overexpressing human BCL-2 assessed as inhibition of cell viability after 24 hrs by AnnexinV-FITC/propidium iodide staining based flow cytometric analysis; type: functional
KOPN-8 [11] = experiment: Induction of mitochondrial membrane potential loss in human KOPN8 cells at 10 uM after 24 to 48 hrs by TMRM staining based flow cytometric analysis; type: functional, cell-based
How it was run: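 TMRM flow cytometry. KOPN-8 (4 × 10^4 or 5 × 10^5 per well) or MCF-7 (2 × 10^4 or 2 × 10^5 per well) were seeded 24 h, then treated 24–48 h. FCCP 10 μM was added 10 min before staining as positive control. Cells were stained with TMRM 100 nM for 0.5 h, then PBS-washed, resuspended in PBS with 1% FBS and analysed by flow cytometry; DAPI flagged compromised cells.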

MCF7 [12] = experiment: Induction of apoptosis in human MCF7 cells assessed as increase in cleaved PARP 1 level at 1 to 100 uM after 24 hrs by Western blot analysis; type: functional, cell-based; how it was run: as §2
SEM cells = experiment: Antiproliferative activity against human SEM cells assessed as reduction in cell viability at 1 to 10 uM by CellTiter-Glo assay; type: functional, cell-based; how it was run: as §1
SUM149PT = experiment: Antiproliferative activity against human SUM149 cells assessed as reduction in cell viability at >10 uM after 48 hrs by propidium iodide staining based fluorescence assay; type: functional
How it was run: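 MDA-MB-231 and SUM149 seeded at 6 × 10^4 to 2 × 10^5 cells/well, cultured 24 h, then exposed for 48 h. Cells fixed in cold methanol, stained with 0.4% propidium iodide, fluorescence imaged. Viability expressed as percent surviving cells relative to vehicle wells.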

KOPN-8 [13] = experiment: Induction of apoptosis in human KOPN8 cells assessed as increase in caspase 3/7 activity incubated for 24 hrs by caspase3/7 reagent based ApoTox-Glo triplex assay; type: functional, cell-based
How it was run: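 ApoTox-Glo Triplex assay in KOPN-8 or U2OS cells. Cells were incubated 12 h at 37 °C, then treated 24 h across 100–0.15 μM. Viability (GF-AFC, 400Ex/505Em) and cytotoxicity (bis-AAF-R110, 485Ex/520Em) were read after 30 min at 37 °C. Caspase-Glo 3/7 luminescence was then read after 0.5 h at room temperature. Values are mean ± SEM of three independent experiments.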

KOPN-8 [14] = experiment: Cytotoxicity against human KOPN8 cells assessed as cell viability at 0.95 to 125 uM after 72 hrs in presence of pan caspase inhibitor, Z-VAD-FMK by CellTiter-Glo assay; type: functional, cell-based
[15] = Stability in CH3CN assessed as micheal adduct formation by measuring intact compound incubated for 16 hrs in presence of NAC by NMR analysis; type: physicochemical

SMILES: CC1=C2CC(C)(C)/C=C/C(=O)/C(C)=C\C3=C[C@H](C)C[C@]3(O2)C1=O [JATROPHONE]
inhibition (K562): Active
Activity (HMEC): Toxic
inhibition (UoC-B1): Active
Activity (MCF7 [1]): Active
inhibition (MCF7 [2]): Active
Activity (KOPN-8 [3]): Active
inhibition (HepG2): Active
inhibition (B-ALL [4]): Active
inhibition (U2OS): Active
Activity (MCF7 [5]): inactive
Activity (MCF7 [6]): Active

half-life [9]: 124 h
Stability [15]: Stable
SMILES: CC(=O)O[C@H]1/C2=C/[C@@H](C)C(=O)C[C@H]3[C@@H](/C=C(\C)C(=O)[C@H]2C[C@H]1C)C3(C)C
IC50 (B-ALL [7]): 23.8 µM
IC50 (B-ALL [8]): 4.57 µM
IC50 (B-ALL [10]): 7.52 µM
Activity (KOPN-8 [11]): inactive
Activity (MCF7 [12]): Active
inhibition (SEM cells): Active
inhibition (SUM149PT): Active
Activity (KOPN-8 [13]): Dose-dependent effect
Activity (KOPN-8 [14]): inactive
